High-throughput results deposited in PubChem BioAssay by The Scripps Research Institute Molecular Screening Center.
In the library only some 3.9% were active in any assay of this set; here they are far more common.
HTR2A ag – mouse Htr2a agonists via beta-arrestin recruitment, primary screen, cell-based, luminescence | 5-hydroxytryptamine receptor 2A (Mus musculus), P35363 | CHO-K1 mHTR2A beta-arrestin complementation; percent of 30 µM serotonin response | activation, % at 7.6 µM | 360,000 compounds, 0.66% hits;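 active = activation above a run cutoff, the mean activation of all tested compounds plus 3 SD, cut at about 14% in these data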;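 also: 0% = plate median of compound wells and 100% = 30 µM serotonin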
CHRM1 antagonist – human M1 muscarinic receptor antagonists, primary screen, CHO-K1 cells, Fluo-8 calcium fluorescence, 1536-well | Muscarinic acetylcholine receptor M1 (Homo sapiens), P11229 | CHO-K1 hM1, ACh EC80 antagonist | inhibition, % at 3 µM | 360,000 compounds, 1.3% hits;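 active = percent inhibition above its own plate's cutoff, namely the mean of that plate's compound wells plus 3 SD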;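 also: peak over basal fluorescence ratio during 140 s after agonist addition; 0% = ACh EC80 plus DMSO and 100% = DMSO alone without agonist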
M1 ag – human M1 muscarinic receptor agonists, primary screen, Fluo-8 calcium fluorescence, CHO-K1 cells, HTS | CHO-K1 hM1, agonist mode; 0% DMSO, 100% acetylcholine EC100 | activation, % at 3 µM | Muscarinic acetylcholine receptor M1 (Homo sapiens), P11229 | 360,000 compounds, 0.33% hits;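 active = activation above the run's mean compound activation plus 3 SD, cut at about 16% in these data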;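 also: peak over basal fluorescence ratio within a 140 s kinetic read after compound addition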
CHRM1 PAM – human M1 muscarinic receptor positive allosteric modulators, primary screen, CHO-K1 cells, Fluo-8 calcium fluorescence, 1536-well; Muscarinic acetylcholine receptor M1 (Homo sapiens), P11229; CHO-K1 hM1, ACh EC20; 0% = ACh EC20, 100% = maximal ACh; activation, % at 3 µM; 360,000 compounds, 0.088% hits; in the data active = activation above about 19%, passing the limit was not always enough
TAAR1 agonist – human TAAR1 agonists, primary screen, Fluo-8 calcium fluorescence, CHO RD-HGA16 cells; AID 624467, 2012; activation, % at 3 µM; vehicle wells 0%, saturating PEA agonist 100%; 360,000 compounds, 0.99% hits; Trace amine-associated receptor 1 (Homo sapiens), Q96RJ0;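 active = activation above the mean activation of all test compounds in the run plus 3 SD, cut at about 38% in these data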
Target sequence (Q96RJ0 whole entry, looked up): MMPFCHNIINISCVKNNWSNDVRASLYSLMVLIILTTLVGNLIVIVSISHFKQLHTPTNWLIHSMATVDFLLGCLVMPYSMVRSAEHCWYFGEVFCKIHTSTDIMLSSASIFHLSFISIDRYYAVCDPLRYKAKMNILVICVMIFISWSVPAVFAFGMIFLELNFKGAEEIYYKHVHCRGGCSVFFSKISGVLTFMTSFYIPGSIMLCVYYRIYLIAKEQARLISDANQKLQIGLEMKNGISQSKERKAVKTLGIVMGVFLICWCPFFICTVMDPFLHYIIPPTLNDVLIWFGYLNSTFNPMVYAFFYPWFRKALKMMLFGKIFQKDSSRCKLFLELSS
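Assay system – CHO-derived RD-HGA16 cells with stable Gα16 and human TAAR1 · Compound dosing – one-point dosing at 3 µM (nominal) · Incubation – 17-24 h seeding, 75 min 37 °C dye, 30 min RT · Measured by – kinetic Fluo-8 calcium fluorescence · Control set – DMSO vehicle as 0%, PEA at EC100 as 100% · Repeats – single well for each compound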
TAAR1 antag – human TAAR1 antagonists, primary screen, Fluo-8 calcium fluorescence, CHO RD-HGA16 cells; AID 624466, 2012; 360,000 compounds, 1.5% hits; antagonist; Trace amine-associated receptor 1 (Homo sapiens), Q96RJ0; inhibition, % at 3 µM;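 active = inhibition above a per-plate cutoff, the mean inhibition of test compounds on that plate plus 3 SD, cut at about 49% in these data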;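 also: 0% = DMSO plus EC80 beta-PEA response and 100% = DMSO alone without agonist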
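Test system – hTAAR1-expressing CHO RD-HGA16 cells, Gα16-coupled · Reagent – β-PEA at EC80 concentration, post-compound challenge · Compound dosing – 3 µM, single point · Timing – 140 s kinetic read after compound, 140 s after agonist · Detection – Fluo-8 intracellular calcium dye fluorescence, real-time kinetic reads · Control set – DMSO and EC80 PEA controls · Repeats – n of 1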
TAAR1 ag conf – human TAAR1 agonists, retest of hits, confirmation, Fluo-8 calcium fluorescence, CHO RD-HGA16 cells; activation, % at 3 µM; shares compounds with TAAR1 agonist; scaled: DMSO 0%, maximal phenethylamine 100%; 2,400 compounds, 82% hits;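 active = activation above a cutoff set at the run's mean compound activation plus 3 SD, cut at about 39% in these data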
Ga16 ag counter – nonselective calcium mobilization agonists, CHO-Ga16 cells, counter-screen for hTAAR1 agonist project, cell-based, fluorescence, CHO-Ga16 parental line; shares compounds with TAAR1 agonist; Fluo-8 calcium fluorescence; normalized to maximal ATP response, DMSO zero; activation, % at 3 µM; 2,400 compounds, 50% hits; AID 651787, 2012;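 active = activation above the run cutoff, the mean activation over all tested wells plus 3 SD, cut at about 12% in these data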;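 also: 0% = DMSO wells and 100% = maximal ATP response on the peak over basal ratio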
TAAR1 desens – TAAR1 desensitization by agonist hits, confirmation, counter-screen for TAAR1 agonist project, cell-based, fluorescence, tachyphylaxis | CHO RD-HGA16 hTAAR1, Fluo-8 calcium, beta-PEA response inhibition | shares compounds with TAAR1 agonist | AID 651951, 2012 | inhibition, % at 3 µM | 2,400 compounds, 46% hits;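 active = inhibition above the run cutoff, the mean inhibition of all test compounds plus 3 SD, cut at about 49% in these data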;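 also: beta-PEA stimulus applied at its EC80; loss of beta-PEA calcium signal after compound pretreatment read as receptor desensitization; 0% = DMSO with beta-PEA at EC80 and 100% = DMSO alone without agonist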
Ga16 antag count – inhibition of ATP-evoked calcium response in CHO-Ga16 cells, counter-screen for TAAR1 agonist project, cell-based, fluorescence. CHO-Ga16 ATP-induced calcium, Fluo-8 fluorescence. shares compounds with TAAR1 agonist. 2,400 compounds, 39% hits. AID 651952, 2012. inhibition, % at 3 µM;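 active = inhibition above the plate's mean compound inhibition plus 3 SD, computed per plate, cut at about 22% in these data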;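 also: 0% = EC80 ATP with DMSO and 100% = DMSO wells without ATP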
* marks the source's active call; other numbers are inactive results; / = no result given.

SMILES	HTR2A ag	CHRM1 antagonist	M1 ag	CHRM1 PAM	TAAR1 agonist	TAAR1 antag	TAAR1 ag conf	Ga16 ag counter	TAAR1 desens	Ga16 antag count
CN(C(=O)CSc1nc2[nH]ncc2c(=O)[nH]1)c1ccccc1	-4.1	-12.9	2.8	20.2	0.3	-43.3	/	/	/	/
O=C(Cc1ccc(Br)cc1)NC1CCSC1=O (configuration not stated)	-2.9	5.2	-5.1	-0.1	0.6	11.9	/	/	/	/
COc1cc(NC(=O)c2ccccc2)c(OC)cc1NC(=O)CN1C(=O)NC2(CCCCC2)C1=O	2.8	-9.3	3.0	6.8	0.9	2.5	/	/	/	/
N#CC(C#N)=C1C=C2C=C(N3CCOCC3)CCC2CC1 (configuration not stated)	1.0	57.8*	124.3*	-24.6	682.1*	108.8*	726.1*	879.9*	106.3*	102.9*
CC1(c2ccc(Cl)cc2)NC(=O)N(CC(=O)Nc2ccc3c(c2)OCO3)C1=O (configuration not stated)	-2.0	4.1	19.5*	-5.0	58.9*	35.8	76.5*	23.7*	54.2*	24.0*
OC(COc1c(F)cc(Br)cc1F)CN1CCc2ccccc2C1 (configuration not stated)	-7.3	-5.2	-7.6	4.4	55.1*	11.2	66.2*	0.4	17.2	10.0
COc1ccc(N(C(=O)CCl)C(C(=O)NCCc2ccccc2)c2cccs2)cc1Cl (configuration not stated)	2.0	-16.6	-3.7	15.6	40.1*	28.3	33.5	-0.7	18.1	19.5
O=C(NCCC1=CCCCC1)c1coc(=O)c(Br)c1	-3.2	-5.5	-2.4	6.5	62.0*	14.4	48.3*	1.2	1.6	-0.7
CC(C)Cn1c(N)c(C(=O)COC(=O)c2cc(C(F)(F)F)nc3c(C(F)(F)F)cccc23)c(=O)n(C)c1=O	/	/	/	/	3.2	-7.9	/	/	/	/
CN(CC(=O)Nc1ccccc1C(F)(F)F)Cc1c(O)ccc2ccccc12	5.7	-5.2	-5.0	6.3	65.5*	-5.5	30.2	5.2	4.2	10.7
CC(=O)c1cccc(NC(=O)C(=O)c2cn(CC(=O)N3CCCCC3)c3ccccc23)c1	2.2	-5.1	-3.8	5.7	11.0	30.4	/	/	/	/
CC1CC1C(=O)OCC(=O)N(C)c1c(N)n(Cc2ccccc2)c(=O)[nH]c1=O (configuration not stated)	-2.2	-4.9	0.0	4.5	50.7*	-19.9	4.0	13.9*	2.7	9.0
Cc1ccc(S(=O)(=O)N(CC(=O)Nc2ccccc2C(=O)O)c2ccccc2)cc1	1.8	1.6	-9.2	9.0	3.7	-26.0	/	/	/	/
Cc1cc(C(=O)COC(=O)C2=NNC(=O)CC2)c(C)n1CCc1ccccc1	-2.5	17.8	-3.9	-5.3	61.0*	15.3	86.5*	2.6	76.0*	10.3
CC(OC(=O)c1cccc(S(=O)(=O)N(C)C)c1)C(=O)NCC(=O)Nc1ccc(F)c(F)c1F (configuration not stated)	-6.5	0.6	2.2	11.1	7.6	-21.6	/	/	/	/
Cc1ccccc1CNC(=O)c1csc([C@H]2C[C@H](O)[C@@H](CO)O2)n1	0.8	-10.8	-0.3	5.3	1.2	-16.0	/	/	/	/
O=C(Cc1ccc(NC(=O)C2CCCN(C(=O)C3CC3)C2)cc1)Nc1cccc(C(=O)N2CCCCC2)c1 (configuration not stated)	7.3	-10.3	-4.4	4.9	1.2	-9.7	/	/	/	/
COC(=O)c1cccc(C(=O)N2CCCC(C(=O)c3cccc(OC(C)C)c3)C2)c1 (configuration not stated)	-6.2	8.5	-2.9	-3.5	53.0*	-4.0	-2.1	1.7	6.3	5.7
Cc1ccc(S(=O)(=O)N/N=C/c2ccc(OC3CSC3)cc2)cc1	-2.5	37.0*	29.3*	-4.4	91.3*	93.1*	98.0*	56.2*	96.7*	71.2*
OCCNc1nc(Nc2ccc(O)cc2)nc2ccccc12	-0.4	-4.2	-7.6	3.3	88.4*	59.0*	96.9*	0.0	95.3*	-5.5
O=C(O)C1CCCCC1C(=O)NCCc1ccc(Cl)cc1 (configuration not stated)	6.8	-42.3	3.4	8.2	70.2*	16.6	54.1*	0.0	6.7	5.3
O=S(=O)(NCC(c1cccs1)N1CCc2ccccc2C1)c1ccccc1 (configuration not stated)	-4.5	-8.5	-2.8	-1.0	1.7	-11.1	/	/	/	/
Cc1cccc(OCc2nnc(SCC(=O)N(C)C3CCCCC3)o2)c1	0.3	13.4	-1.6	-10.0	0.7	14.3	/	/	/	/
Nc1nc2cc3c(cc2cc1C(=O)NCc1cccnc1)OCO3	/	/	/	/	2.0	12.7	/	/	/	/
CC(C)c1ccc(NC(=O)CCNS(=O)(=O)c2cc(Br)cnc2N)cc1	-4.5	-3.9	-0.3	2.0	9.6	15.4	/	/	/	/
CCOC(=O)N1CCC(NC(=O)c2cnn3c(C(F)(F)F)cc(-c4cccc(OC)c4)nc23)CC1	/	/	/	/	71.2*	1.8	2.8	4.0	19.1	15.9
C[C@H]1CN[C@H](CCO)/C1=C\c1ccccc1	3.8	6.3	-5.7	-7.4	46.6*	6.7	61.2*	-0.3	17.8	10.2
Cc1onc(-c2ccccc2)c1C(=O)NNC(=S)NC(=O)c1ccc(Cl)cc1Cl	2.6	16.1	90.3*	-27.6	131.8*	107.8*	149.0*	120.9*	106.5*	92.2*
